Source: paper PMC4531836 (Molecular imaging and biology : MIB : the official …, 2015)
Where “and” joins values, the source holds several entries; their conditions need not be identical. Identical values can stand only once. Entries after “also recorded” stand apart in the source; their conditions may differ.

How the values were obtained:
Format in all cases: in vivo, human
[1] = PET biodistribution in patients; conditions: visual
How it was run: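 Patients fasted 4–6 h, then received about 320.6 MBq IV (specific activity 107.2 MBq/nmol). Mid-thigh-to-vertex 3D PET/CT with CT attenuation correction followed. Four sequential scans began at injection, at 1, 2, 4 and 4 min per bed. A fifth scan (4 min/bed) ran at 120 min. Two non-blinded nuclear-medicine readers reviewed images visually.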

Radiation dosimetry = assay: Radiation dosimetry
How it was run: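 Four patients were analysed. Organ VOIs were drawn on longitudinal PET scans. Time-activity data were integrated by fitted single- or double-exponential functions, or numerically with single-exponential extrapolation. Residence times were scaled from CT-derived patient organ masses to reference masses. Absorbed doses used the MIRD S-value schema in OLINDA/EXM. The bladder model assumed 1.5 h voiding, and lens dose was taken as the photon dose to brain.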

[2] = Safety / adverse events in patients with prostate cancer; conditions: nine patients
How it was run: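 Nine patients received about 320.6 MBq IV after 4–6 h fasting. Vital signs and ECG were recorded before dosing, with pulse oximetry during scanning. Within 2 weeks before and after, they had history, examination, CBC with differential, metabolic panel (BUN, creatinine, alkaline phosphatase, bilirubin, transaminases) and ECG. Follow-up visit or contact came within 30 days. Events were graded by NCI CTCAE.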

prostate cancer = assay: PET/CT tumor uptake
How it was run: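 Sequential PET/CT ran from injection (PET1–PET4), with PET5 at 120 min. Tumour sites were foci at PET5 with uptake above surrounding soft tissue or blood pool. SUVmax was normalised to lean body mass for up to five hottest lesions per patient, using automatic VOIs at 50% activity threshold. Tumour-to-reference ratio was lesion SUVmax over SUVmean of liver, blood pool or muscle.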

[3] = Blood and plasma activity, plasma metabolites, urinary excretion
How it was run: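 Prostate cancer patients received about 320.6 MBq by slow IV push. Venous blood was drawn from the contralateral arm after PET2, PET4 and PET5, and 0.5 ml aliquots of blood and plasma were well-counted. Urine voided after PET4 and PET5 (about 110 and 160 min) was counted. For metabolites, plasma was acetonitrile-precipitated, spiked with unlabelled reference, and run on C18 radio-HPLC in 10% acetonitrile/90% triethylammonium phosphate pH 3.2 at 2 ml/min.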

- Radiotracer uptake in the brain [1]: No radiotracer uptake
- Absorbed dose (Radiation dosimetry; Adrenals): 3.11E-02 mGy/MBq
- Res. time (Radiation dosimetry; Adrenals): 3.16E-04 (Bq-h)/Bq
- Res. time (Radiation dosimetry; Bone marrow (spine)): 5.52E-02 (Bq-h)/Bq
- Absorbed dose (Radiation dosimetry; Brain): 2.19E-03 mGy/MBq
- Res. time (Radiation dosimetry; Brain): 4.74E-03 (Bq-h)/Bq
- Absorbed dose (Radiation dosimetry; Breasts): 4.57E-03 mGy/MBq
- Res. time (Radiation dosimetry; Gallbladder): 1.18E-03 (Bq-h)/Bq
- Absorbed dose (Radiation dosimetry; Gallbladder wall): 1.44E-02 mGy/MBq
- Res. time (Radiation dosimetry; Heart): 1.98E-02 (Bq-h)/Bq
- Absorbed dose (Radiation dosimetry; Heart wall): 1.29E-02 mGy/MBq
- Res. time (Radiation dosimetry; Heart wall): 6.24E-03 (Bq-h)/Bq
- Absorbed dose (Radiation dosimetry; Kidneys): 0.0945 mGy/MBq and 9.45E-02 mGy/MBq
- Res. time (Radiation dosimetry; Kidneys): 2.17E-01 (Bq-h)/Bq
- Res. time (Radiation dosimetry; LLI): 4.06E-03 (Bq-h)/Bq
- Absorbed dose (Radiation dosimetry; LLI wall): 1.05E-02 mGy/MBq
- Absorbed dose (Radiation dosimetry; Lacrimal glands): 3.50E-02 mGy/MBq
- Res. time (Radiation dosimetry; Lacrimal glands): 3.86E-04 (Bq-h)/Bq
- Absorbed dose (Radiation dosimetry; Lens): 1.25E-03 mGy/MBq
- Res. time (Radiation dosimetry; Lens): 4.32E-06 (Bq-h)/Bq
- Absorbed dose (Radiation dosimetry; Liver): 0.0380 mGy/MBq and 3.80E-02 mGy/MBq
- Res. time (Radiation dosimetry; Liver): 2.60E-01 (Bq-h)/Bq
- Absorbed dose (Radiation dosimetry; Lungs): 1.08E-02 mGy/MBq
- Res. time (Radiation dosimetry; Lungs): 3.70E-02 (Bq-h)/Bq
- Absorbed dose (Radiation dosimetry; Muscle): 6.32E-03 mGy/MBq
- Res. time (Radiation dosimetry; Muscle): 3.07E-01 (Bq-h)/Bq
- Absorbed dose (Radiation dosimetry; Osteogenic cells): 9.58E-03 mGy/MBq
- Absorbed dose (Radiation dosimetry; Ovaries (hypothetical, all-male cohort)): 8.89E-03 mGy/MBq
- Absorbed dose (Radiation dosimetry; Pancreas): 2.44E-02 mGy/MBq
- Res. time (Radiation dosimetry; Pancreas): 3.05E-03 (Bq-h)/Bq
- Absorbed dose (Radiation dosimetry; Parotid glands): 2.68E-02 mGy/MBq
- Res. time (Radiation dosimetry; Parotid glands): 1.19E-02 (Bq-h)/Bq
- Absorbed dose (Radiation dosimetry; Red marrow): 0.01 mGy/MBq and 1.04E-02 mGy/MBq
- Res. time (Radiation dosimetry; Remainder of body): 7.11E-01 (Bq-h)/Bq
- Absorbed dose (Radiation dosimetry; Skin): 4.05E-03 mGy/MBq
- Absorbed dose (Radiation dosimetry; Small intestine): 9.13E-03 mGy/MBq
- Absorbed dose (Radiation dosimetry; Spleen): 1.85E-02 mGy/MBq
- Res. time (Radiation dosimetry; Spleen): 2.07E-02 (Bq-h)/Bq
- Res. time (Radiation dosimetry; Stomach): 1.07E-02 (Bq-h)/Bq
- Absorbed dose (Radiation dosimetry; Stomach wall): 1.16E-02 mGy/MBq
- Absorbed dose (Radiation dosimetry; Submandibular glands): 0.0387 mGy/MBq and 3.87E-02 mGy/MBq
- Res. time (Radiation dosimetry; Submandibular glands): 6.95E-03 (Bq-h)/Bq
- Absorbed dose (Radiation dosimetry; Testes): 1.01E-02 mGy/MBq
- Res. time (Radiation dosimetry; Testes): 1.76E-03 (Bq-h)/Bq
- Absorbed dose (Radiation dosimetry; Thymus): 5.56E-03 mGy/MBq
- Absorbed dose (Radiation dosimetry; Thyroid): 8.56E-03 mGy/MBq
- Res. time (Radiation dosimetry; Thyroid): 2.34E-04 (Bq-h)/Bq
- Res. time (Radiation dosimetry; Total body): 1.96E+00 (Bq-h)/Bq
- Res. time (Radiation dosimetry; ULI): 2.20E-02 (Bq-h)/Bq
- Absorbed dose (Radiation dosimetry; ULI wall): 1.67E-02 mGy/MBq
- Res. time (Radiation dosimetry; Urinary bladder contents): 2.60E-01 (Bq-h)/Bq
- Absorbed dose (Radiation dosimetry; Urinary bladder wall, voiding interval 1.5 h): 0.0864 mGy/MBq and 8.64E-02 mGy/MBq
- Absorbed dose (Radiation dosimetry; Uterus (hypothetical, all-male cohort)): 1.15E-02 mGy/MBq
- Effective dose (Radiation dosimetry; four patients, OLINDA/EXM): 0.0165 mSv/MBq
- Radiation dose in the whole body and radiosensitive organs (Radiation dosimetry; whole body, red marrow, gonads, breasts): ≤ 0.01 mGy/MBq
- Red cell binding ([3]; 86 and 137 min post-injection): non-detectable
- Red cell binding ([3]; 20 min post-injection): negligible
- Average urinary excretion of the radiotracer ([3]; by 2 h post-injection): 11%
- Urinary excretion of the radiotracer, range ([3]; by 2 h post-injection): 6–15%
- Average urinary excretion of the radiotracer ([3]; by 3 h post-injection): 16%
- Urinary excretion of the radiotracer, range ([3]; by 3 h post-injection): 8–21%
SMILES: O=C(O)CCC(NC(=O)NC(CCCCNC(=O)c1ccc([18F])nc1)C(=O)O)C(=O)O (stereo not drawn) [[^18F]DCFPyL, 2-(3-(1-carboxy-5-[(6-[^18F]fluoro-pyridine-3-carbonyl)-amino]-pentyl)-ureido)-pentanedioic acid]
- Radiotracer-related adverse events with monitored heart rate or blood pressure [2]: no radiotracer-related adverse events
- Adverse events ([2]; IV bolus average 320.6 MBq): No major radiotracer-specific adverse events; also recorded: safe to administer
- SUVmax, individual lesions (prostate cancer; PET4 and PET5, approximately 1 and 2 h post-radiotracer injection): greater than 100
- SUVmax, highest uptake at a site of primary disease (prostate cancer; PET5 (120 min post-injection)): 71.6
- SUVmax, most avid bone lesions (prostate cancer; PET5 (120 min post-injection)): 102.0
- SUVmax, most avid lymph node lesion (prostate cancer; PET5 (120 min post-injection)): 100.3
- SUVmax in putative sites of prostate cancer (highest, some lesions) (prostate cancer; SUVmax normalized to lean body mass): > 100
- Radiotracer metabolites in plasma (radio-HPLC) ([3]; three patients, up to 173 min post-injection): all plasma activities were in the form of unmetabolized radioligand; also recorded: no metabolism
